The nature of series [1]: Clearance in human hepatocytes at 1 uM by LC/MS/MS analysis. The series is classed as ADME, cell-based, Hepatocyte. The method in brief: (§1)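 Human hepatocytes, incubated with and without the aldehyde oxidase inhibitor raloxifene; predicted clearance calculated from turnover.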
The next series has as its system Hepatocyte. The experiment in a line: Clearance in human hepatocytes at 1 uM by LC/MS/MS in presence of aldehyde oxidase inhibitor raloxifene. The series is classed as ADME, cell-based. The method, boiled down:
as §1

Series [2] has as its target PI3-kinase p110-delta/p85-alpha (Homo sapiens, UniProt O00329). The experiment in a line: Inhibition human full length PI3Kdelta catalytic subunit/p85alpha assessed as formation of PIP3 after 30 mins by europium labeled GRP-based TR-FRET assay. The class given is protein-complex assay.
For series [3], the species on record is Homo sapiens. The experiment in a line: Selectivity ratio of IC50 for human full length PI3Kalpha catalytic subunit/p85alpha to IC50 for human full length PI3Kdelta catalytic subunit/p85alpha. The method, boiled down:
(§2)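 Ratio calculated from the isoform-specific PI3K IC50 values, with enzyme assays run in quadruplicate.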

The species named for series [4] is Homo sapiens. Nature of the series: Selectivity ratio of IC50 for human full length PI3Kgamma to IC50 for human full length PI3Kdelta catalytic subunit/p85alpha. The method in brief:
as §2

For series [5], the species on record is Homo sapiens. The experiment in a line: Selectivity ratio of IC50 for human recombinant PI3Kbeta to IC50 for human full length PI3Kdelta catalytic subunit/p85alpha. The method, boiled down:
as §2

The target of series [6] is T1, Aldehyde oxidase (Homo sapiens, UniProt Q06278).
T1 sequence (Q06278 whole entry): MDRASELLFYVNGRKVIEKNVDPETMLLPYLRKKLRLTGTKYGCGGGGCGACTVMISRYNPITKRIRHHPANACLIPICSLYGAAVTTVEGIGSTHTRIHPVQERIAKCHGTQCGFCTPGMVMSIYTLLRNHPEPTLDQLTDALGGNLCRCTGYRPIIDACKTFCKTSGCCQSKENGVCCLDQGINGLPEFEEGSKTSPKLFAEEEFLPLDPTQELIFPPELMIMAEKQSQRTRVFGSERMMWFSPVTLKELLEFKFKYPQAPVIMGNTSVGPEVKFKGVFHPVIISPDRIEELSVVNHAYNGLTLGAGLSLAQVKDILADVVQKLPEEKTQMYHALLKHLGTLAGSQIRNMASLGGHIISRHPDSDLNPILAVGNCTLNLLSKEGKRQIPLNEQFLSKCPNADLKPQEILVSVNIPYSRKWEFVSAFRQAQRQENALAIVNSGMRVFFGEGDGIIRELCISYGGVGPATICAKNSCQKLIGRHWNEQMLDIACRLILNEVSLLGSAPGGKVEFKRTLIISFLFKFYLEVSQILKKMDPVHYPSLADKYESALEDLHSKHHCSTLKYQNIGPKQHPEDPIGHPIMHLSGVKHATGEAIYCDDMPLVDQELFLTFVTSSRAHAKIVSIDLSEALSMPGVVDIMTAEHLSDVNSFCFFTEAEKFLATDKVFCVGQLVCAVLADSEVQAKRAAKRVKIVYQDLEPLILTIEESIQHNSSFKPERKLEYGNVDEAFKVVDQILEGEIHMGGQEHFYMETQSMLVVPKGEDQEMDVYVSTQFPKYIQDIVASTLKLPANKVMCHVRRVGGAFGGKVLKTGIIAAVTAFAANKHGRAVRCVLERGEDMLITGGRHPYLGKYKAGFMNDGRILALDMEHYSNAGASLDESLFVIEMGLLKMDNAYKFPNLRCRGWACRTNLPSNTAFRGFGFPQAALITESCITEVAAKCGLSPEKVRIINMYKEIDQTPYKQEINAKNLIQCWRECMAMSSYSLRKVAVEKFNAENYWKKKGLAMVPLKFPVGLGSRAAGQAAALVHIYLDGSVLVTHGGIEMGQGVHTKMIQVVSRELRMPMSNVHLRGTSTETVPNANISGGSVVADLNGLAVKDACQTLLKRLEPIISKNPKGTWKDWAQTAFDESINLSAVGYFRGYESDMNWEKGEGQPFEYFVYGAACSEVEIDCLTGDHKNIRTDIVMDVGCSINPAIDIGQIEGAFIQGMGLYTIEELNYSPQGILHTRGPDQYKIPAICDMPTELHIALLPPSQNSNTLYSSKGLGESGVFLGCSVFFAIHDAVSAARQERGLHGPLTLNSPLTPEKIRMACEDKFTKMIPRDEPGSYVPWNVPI
The experiment in a line: Drug level in human hepatocytes assessed as aldehyde oxidase-mediated compound formation treated with (S)-4-Amino-6-((1-(5-chloro-4-oxo-3-phenyl-3,4-dihydroquinazolin-2-yl)ethyl)amino)pyrimidine-5-carbonitrile at 1 uM by LC/MS/MS analysis. The series is classed as ADME, cell-based, Hepatocyte.

For series [7], the target named is T1, Aldehyde oxidase. The experiment in a line: Drug metabolism in human hepatocytes assessed as aldehyde oxidase mediated M1 formation at 1 uM by LC/MS/MS analysis. The class given is ADME, cell-based, Hepatocyte.
Series [8] addresses T1, Aldehyde oxidase. The experiment in a line: Drug metabolism in human hepatocytes assessed as aldehyde oxidase mediated (S)-4-Amino-6-((1-(5-chloro-4-oxo-3-phenyl 3,4-dihydroquinazolin-2-yl)ethyl)amino)-2-hydroxypyrimidine-5-carbonitrile formation at 1 uM by LC/MS/MS analysis. The series is classed as ADME, cell-based, Hepatocyte.
For series [9], the system named is Liver microsome. Nature of the series: Clearance in human liver microsomes at 1 uM by LC/MS/MS analysis in presence of NADPH generating system. The series is classed as ADME. On the technique in general: Liver microsomes are vesicles of endoplasmic reticulum, rich in cytochrome P450 enzymes.
Series [10] in a line: Half life in Sprague-Dawley rat at 0.44 mg/kg, iv by LC/MS/MS analysis. The series is classed as ADME, organism-based. The note with it: in vivo. The method in brief:
(§3)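 Single intravenous dose of 0.44 mg/kg to Sprague-Dawley rats, formulated at 0.09 mg/mL in 5% ethanol, 75% PEG 400 and 20% citrate buffer (pH 3.0). Three animals per dosing route. Volume of distribution taken at steady state.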

Series [11] in a line: Clearance in Sprague-Dawley rat at 0.44 mg/kg, iv by LC/MS/MS analysis. The series is classed as ADME, organism-based. The note with it: in vivo. The method, boiled down:
as §3

Series [12] in a line: Volume of distribution at steady state in Sprague-Dawley rat at 0.44 mg/kg, iv by LC/MS/MS analysis. The series is classed as ADME, organism-based. The note with it: in vivo, read-out: Vdss. The method in brief: as §3
Series [13] deals with Liver microsome. Nature of the series: Clearance in rat liver microsomes at 1 uM by LC/MS/MS analysis in presence of NADPH generating system. The class given is ADME.

Sequence of PI3-kinase p110-delta/p85-alpha (P27986 whole entry): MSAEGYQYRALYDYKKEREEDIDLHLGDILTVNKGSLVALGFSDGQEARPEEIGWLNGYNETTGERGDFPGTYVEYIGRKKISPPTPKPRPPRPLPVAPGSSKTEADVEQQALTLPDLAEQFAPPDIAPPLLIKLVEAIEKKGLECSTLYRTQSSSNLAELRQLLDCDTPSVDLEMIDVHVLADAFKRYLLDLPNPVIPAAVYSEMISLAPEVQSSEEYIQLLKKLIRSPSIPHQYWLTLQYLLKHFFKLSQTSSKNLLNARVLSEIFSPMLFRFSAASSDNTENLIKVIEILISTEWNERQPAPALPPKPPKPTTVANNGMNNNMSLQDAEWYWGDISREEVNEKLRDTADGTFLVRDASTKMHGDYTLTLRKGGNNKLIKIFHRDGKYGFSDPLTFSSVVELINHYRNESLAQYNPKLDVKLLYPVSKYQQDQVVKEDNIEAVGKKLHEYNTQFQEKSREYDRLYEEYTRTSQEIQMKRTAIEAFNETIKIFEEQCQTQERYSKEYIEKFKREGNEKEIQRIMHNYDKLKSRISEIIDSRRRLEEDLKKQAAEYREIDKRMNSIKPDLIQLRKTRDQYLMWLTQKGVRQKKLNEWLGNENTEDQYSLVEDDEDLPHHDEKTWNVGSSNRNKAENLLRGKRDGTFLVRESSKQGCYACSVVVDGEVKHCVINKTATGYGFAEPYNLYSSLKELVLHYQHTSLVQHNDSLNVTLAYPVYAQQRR
Sequence of PI3-kinase p110-delta/p85-alpha (O00329 whole entry): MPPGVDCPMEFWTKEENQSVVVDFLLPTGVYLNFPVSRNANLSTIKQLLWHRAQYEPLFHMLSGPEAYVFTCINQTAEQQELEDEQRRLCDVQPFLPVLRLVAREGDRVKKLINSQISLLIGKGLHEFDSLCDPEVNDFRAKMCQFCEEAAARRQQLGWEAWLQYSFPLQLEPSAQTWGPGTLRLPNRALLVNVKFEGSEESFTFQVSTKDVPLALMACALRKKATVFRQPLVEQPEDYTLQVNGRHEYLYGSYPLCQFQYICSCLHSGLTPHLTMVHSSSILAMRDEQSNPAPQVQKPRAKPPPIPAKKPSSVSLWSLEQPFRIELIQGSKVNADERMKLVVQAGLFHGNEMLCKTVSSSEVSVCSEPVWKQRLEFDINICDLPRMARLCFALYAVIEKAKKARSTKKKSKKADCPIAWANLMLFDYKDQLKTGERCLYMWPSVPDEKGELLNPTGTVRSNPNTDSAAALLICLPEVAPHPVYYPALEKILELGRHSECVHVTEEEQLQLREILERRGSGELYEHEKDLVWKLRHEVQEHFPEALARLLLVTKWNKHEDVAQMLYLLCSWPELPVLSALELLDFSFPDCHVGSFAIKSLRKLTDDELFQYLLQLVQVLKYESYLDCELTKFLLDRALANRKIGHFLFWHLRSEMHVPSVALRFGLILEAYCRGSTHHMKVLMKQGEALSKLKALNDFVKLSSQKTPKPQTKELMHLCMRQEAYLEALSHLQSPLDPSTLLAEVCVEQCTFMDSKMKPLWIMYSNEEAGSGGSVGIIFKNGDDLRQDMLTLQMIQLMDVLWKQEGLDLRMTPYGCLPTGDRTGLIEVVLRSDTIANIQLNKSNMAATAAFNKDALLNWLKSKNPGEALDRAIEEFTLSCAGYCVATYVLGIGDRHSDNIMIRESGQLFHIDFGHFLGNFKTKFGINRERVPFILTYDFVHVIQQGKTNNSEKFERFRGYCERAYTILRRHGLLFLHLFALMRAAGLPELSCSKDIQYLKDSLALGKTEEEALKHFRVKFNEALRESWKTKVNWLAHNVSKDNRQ

On to `[2H]c1nc(N)c(C#N)c(N[C@@H](C)c2nc3cccc(Cl)c3c(=O)n2-c2ccccc2)n1`, for which, in [1], the CLhep predicted at 1 µM is 8.33 mL/min/kg. The CLH in the series with Hepatocyte came to 1.7 mL/min/kg. In addition, in series [2], the IC50 turned out to be 1.2 nM.

For the compound `Cc1c(N)ncnc1N[C@@H](C)c1nc2cccc(Cl)c2c(=O)n1-c1ccccc1`, the Ratio IC50 is 700 in the series listed under Homo sapiens [3], 700 in the series listed under Homo sapiens [4] and 380 in the series filed under Homo sapiens [5]. The CLhep predicted at 1 µM in series [1] is 12.2 mL/min/kg. Also, in the series with Hepatocyte, the CLH is 4.17 mL/min/kg. Moreover, in series [2], the IC50 amounted to 14 nM.

On to `C[C@H](Nc1nc(O)nc(N)c1C#N)c1nc2cccc(Cl)c2c(=O)n1-c1ccccc1`, for which the Drug metabolism entry on Aldehyde oxidase [6] was “metabolite_detected”.

With `C[C@H](Nc1ncnc(N)c1C(N)=O)c1nc2cccc(Cl)c2c(=O)n1-c1ccccc1`, the Ratio IC50 in the series filed under Homo sapiens [3] stood at 860; in the series filed under Homo sapiens [4], 310; in the series filed under Homo sapiens [5], 310. The CLhep predicted at 1 µM in series [1] was 4.5 mL/min/kg. Further, in the series on Hepatocyte, the CLH was found to be 1.3 mL/min/kg. For the same compound, in series [2], the IC50 turned out to be 11 nM.

As for `C[C@H](Nc1nc(N)nc(N)c1C#N)c1nc2cccc(Cl)c2c(=O)n1-c1ccccc1`, the Ratio IC50 was 2200 in the series listed under Homo sapiens [3], 60 in the series filed under Homo sapiens [4] and 80 in the series filed under Homo sapiens [5]. Also, the CLhep predicted at 1 µM in series [1] was 3.5 mL/min/kg. Moreover, in the series with Hepatocyte, the CLH was 1.7 mL/min/kg. Besides, in series [2], the IC50 came to 0.1 nM.

Regarding `C[C@H](Nc1ncnc(N)c1C(F)(F)F)c1nc2cccc(Cl)c2c(=O)n1-c1ccccc1`, the Ratio IC50 in the series listed under Homo sapiens [3] is 1200; in the series filed under Homo sapiens [4] it was 560; in the series listed under Homo sapiens [5], 340. In addition, in series [1], the CLhep predicted at 1 µM is 9.83 mL/min/kg. For the same compound, the CLH in the series with Hepatocyte came to 2 mL/min/kg. For the same compound, the IC50 in series [2] stood at 1.8 nM.

As for `C[C@H](Nc1nc(N)nc(N)c1C#N)c1nc2cccc(Cl)c2c(=O)n1-c1cc(F)cc(F)c1`, the Ratio IC50 came out at 2600 in the series listed under Homo sapiens [3], 110 in the series listed under Homo sapiens [4] and 520 in the series listed under Homo sapiens [5]. The CLhep predicted at 1 µM in series [1] is 13.5 mL/min/kg. For the same compound, the IC50 in series [2] worked out at 0.47 nM.

Turning to `C[C@H](Nc1ncnc(N)c1C#Cc1ccc(F)cn1)c1nc2cccc(Cl)c2c(=O)n1-c1ccccc1`, the Ratio IC50 in the series listed under Homo sapiens [3] is 2600; in the series filed under Homo sapiens [4], 470; in the series filed under Homo sapiens [5] it was 330. Further, the CLhep predicted at 1 µM in [1] was 8.5 mL/min/kg. Further, the Drug metabolism entry at Aldehyde oxidase [7] is listed as “metabolite_detected”. Moreover, the CLH in the series with Hepatocyte stood at 2.17 mL/min/kg. Besides, the IC50 in [2] came to 1.2 nM.

With `C[C@H](Nc1nc(N)nc(N)c1C#N)c1nc2c(F)cccc2c(=O)n1-c1cc(F)cc(F)c1`, the figures for the Ratio IC50 in the series listed under Homo sapiens [3], in the series filed under Homo sapiens [4] and in the series listed under Homo sapiens [5] were 810, 130 and 920, respectively. Besides, the CLhep predicted at 1 µM in series [1] is 8.83 mL/min/kg. Besides, the IC50 in series [2] amounted to 3.5 nM.

Turning to `C[C@H](Nc1nc(N)nc(N)c1C#N)c1nc2ccc(F)c(Cl)c2c(=O)n1-c1cc(F)cc(F)c1`, the figures for the Ratio IC50 in the series filed under Homo sapiens [3], in the series listed under Homo sapiens [4] and in the series listed under Homo sapiens [5] were 780, 74 and 470, respectively. For the same compound, in series [1], the CLhep predicted at 1 µM is 6.5 mL/min/kg. In addition, the half-maximal inhibitory concentration (IC50) in [2] amounted to 2.9 nM.

With `C[C@H](Nc1nc(N)nc(N)c1C#N)c1nc2ccccc2c(=O)n1-c1cc(F)cc(F)c1`, the Ratio IC50 in the series filed under Homo sapiens [3] was found to be 530; in the series filed under Homo sapiens [4] it was 75; in the series filed under Homo sapiens [5] it was 290. The CLhep predicted at 1 µM in [1] is 2.83 mL/min/kg. Also, in series [2], the IC50 amounted to 15 nM.

Consider `C[C@H](Nc1ncnc(N)c1C#N)c1nc2cccc(Cl)c2c(=O)n1-c1ccccc1`, for which the Drug metabolism result on Aldehyde oxidase [8] is recorded as “metabolite_detected”. The Ratio IC50 in the series filed under Homo sapiens [3] is 4600; in the series listed under Homo sapiens [3] (tested as the 2H-labelled form), 1200; in the series filed under Homo sapiens [4], 680; in the series listed under Homo sapiens [4] (tested as the 2H-labelled form) it was 420; in the series filed under Homo sapiens [5] it was 200; in the series filed under Homo sapiens [5] (tested as the 2H-labelled form) it was 70. The results for the CLH in the series with Liver microsome [9], in the series with Liver microsome [13] and in the series with Hepatocyte were 1.7 mL/min/kg, 3.3 mL/min/kg and 1.5 mL/min/kg, respectively. In series [10], this compound had a half-life of 2.6 h. The clearance in [11] was 18.3 mL/min/kg. Besides, the Vd in series [12] worked out at 2.6 L/kg. In series [1], the CLhep predicted at 1 µM was 14.7 mL/min/kg. The IC50 in series [2] turned out to be 0.4 nM.

Broadly, the IC50 is the concentration that gives 50% inhibition. As usually defined, the half-life is the time in which the quantity being followed falls by half. What is called clearance is a measure of how efficiently the substance is removed, as volume per time.

The record behind these values is ChEMBL document CHEMBL3804828, “2,4,6-Triaminopyrimidine as a Novel Hinge Binder in a Series of PI3Kδ Selective Inhibitors” (J Med Chem, 2016).
